# Assay results published in ChEMBL document CHEMBL1141663, “Synthesis and antibacterial activity of bis-[2-hydroxy-3-(1,7,8,9,10-pentamethyl-3,5-dioxo-4-aza-tricyclo[5.2.1.0(2,6)]dec-8-en-4-yloxy)-propyl]-dimethyl-ammonium chloride” (2008).
# Activity calls are given as the source filed them. The calls are words filed in the database; no cut-off is given here.
# Assays:
# Staphylococcus aureus [1] = assay: Antibacterial activity against methicillin-resistant Staphylococcus aureus 85/06 isolates after 18 hrs; type: functional
# Outline: (§1)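 Agar-dilution MIC on Mueller–Hinton II agar per CLSI guidelines. Aqueous test solutions were added to liquid agar to give two dilution series across 6.25–400 µg/mL. Solidified plates were spot-inoculated with 2 µL aliquots to a final inoculum of 10^4 […]. […] Strains were standard S. aureus strains or hospital patient isolates typed MSSA/MRSA.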
# Staphylococcus aureus [2] = assay: Antibacterial activity against methicillin-susceptible Staphylococcus aureus 65/05 isolates after 18 hrs; type: functional; outline: as §1
# Staphylococcus aureus [3] = assay: Antibacterial activity against methicillin-resistant Staphylococcus aureus 47/05 isolates after 18 hrs; type: functional; outline: as §1
# Staphylococcus aureus [4] = assay: Antibacterial activity against Staphylococcus aureus ATCC 6538P after 18 hrs; type: functional; outline: as §1
# Staphylococcus aureus [5] = assay: Antibacterial activity against methicillin-resistant Staphylococcus aureus 1/04 isolates after 18 hrs; type: functional; outline: as §1
# Staphylococcus aureus [6] = assay: Antibacterial activity against Staphylococcus aureus ATCC 25923 at 100 ug/disk after 24 to 48 hrs by disc-diffusion method; type: functional; settings: read-out: IZ
# Staphylococcus aureus [7] = assay: Antibacterial activity against methicillin-susceptible Staphylococcus aureus 36/05 isolates after 18 hrs; type: functional; outline: as §1
# Pseudomonas aeruginosa [8] = assay: Antibacterial activity against Pseudomonas aeruginosa ATCC 15442 at 100 ug/disk […] by disc-diffusion method; type: functional, organism-based
# [9] = system: Bordetella bronchiseptica; assay: Antibacterial activity against Bordetella bronchiseptica ATCC 4617 at 100 ug/disk […] by disc-diffusion method; type: functional; settings: read-out: IZ
# Pseudomonas aeruginosa [10] = assay: Antibacterial activity against Pseudomonas aeruginosa NCTC 6749 at 100 ug/disk […] by disc-diffusion method; type: functional, organism-based
# Staphylococcus aureus [11] = assay: Antibacterial activity against methicillin-resistant Staphylococcus aureus 54/05 isolates after 18 hrs; type: functional; outline: as §1
# Candida albicans [12] = assay: Antimicrobial activity against Candida albicans ATCC 10231 at 100 ug/disk after 24 to 48 hrs by disc-diffusion method; type: functional, organism-based
# Outline: (§2)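 Antifungal disc diffusion on YNB agar under CLSI guidelines. Sterile 10 mm filter-paper discs were loaded from aqueous solution with 100 or 400 µg of compound per disc. Plates were read after 24–48 h incubation at 30 °C.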
# Staphylococcus aureus [13] = assay: Antibacterial activity against methicillin-susceptible Staphylococcus aureus 98/06 isolates after 18 hrs; type: functional; outline: as §1
# Pseudomonas aeruginosa [14] = assay: Antibacterial activity against Pseudomonas aeruginosa ATCC 15442 at 400 ug/disk […] by disc-diffusion method; type: functional, organism-based
# Staphylococcus aureus [15] = assay: Antibacterial activity against Staphylococcus aureus ATCC 29213 at 100 ug/disk after 24 to 48 hrs by disc-diffusion method; type: functional; settings: read-out: IZ
# Staphylococcus aureus [16] = assay: Antibacterial activity against Staphylococcus aureus NCTC 4163 at 100 ug/disk after 24 to 48 hrs by disc-diffusion method; type: functional; settings: read-out: IZ
# Staphylococcus aureus [17] = assay: Antibacterial activity against methicillin-resistant Staphylococcus aureus 90/06 isolates after 18 hrs; type: functional; outline: as §1
# Staphylococcus aureus [18] = assay: Antibacterial activity against methicillin-susceptible Staphylococcus aureus 28/04 isolates after 18 hrs; type: functional; outline: as §1
# Staphylococcus aureus [19] = assay: Antibacterial activity against methicillin-resistant Staphylococcus aureus 48/05 isolates after 18 hrs; type: functional; outline: as §1
# Staphylococcus aureus [20] = assay: Antibacterial activity against methicillin-resistant Staphylococcus aureus 91/06 isolates after 18 hrs; type: functional; outline: as §1
# Staphylococcus aureus [21] = assay: Antibacterial activity against methicillin-susceptible Staphylococcus aureus 60/05 isolates after 18 hrs; type: functional; outline: as §1
# Staphylococcus aureus [22] = assay: Antibacterial activity against Staphylococcus aureus ATCC 6538P at 100 ug/disk after 24 to 48 hrs by disc-diffusion method; type: functional; settings: read-out: IZ
# Staphylococcus aureus [23] = assay: Antibacterial activity against methicillin-susceptible Staphylococcus aureus 4/04 isolates after 18 hrs; type: functional; outline: as §1
# Staphylococcus aureus [24] = assay: Antibacterial activity against methicillin-susceptible Staphylococcus aureus 6/04 isolates after 18 hrs; type: functional; outline: as §1
# Staphylococcus aureus [25] = assay: Antibacterial activity against Staphylococcus aureus ATCC 6538P at 400 ug/disk after 24 to 48 hrs by disc-diffusion method; type: functional; settings: read-out: IZ
# Candida albicans [26] = assay: Antimicrobial activity against Candida albicans ATCC 10231 at 400 ug/disk after 24 to 48 hrs by disc-diffusion method; type: functional; settings: read-out: IZ; outline: as §2
# Staphylococcus aureus [27] = assay: Antibacterial activity against methicillin-susceptible Staphylococcus aureus 102/06 isolates after 18 hrs; type: functional; outline: as §1
# Staphylococcus aureus [28] = assay: Antibacterial activity against methicillin-susceptible Staphylococcus aureus 7/04 isolates after 18 hrs; type: functional; outline: as §1
# Staphylococcus aureus [29] = assay: Antibacterial activity against methicillin-resistant Staphylococcus aureus 5/04 isolates after 18 hrs; type: functional; outline: as §1
# Staphylococcus aureus [30] = assay: Antibacterial activity against methicillin-susceptible Staphylococcus aureus 14/04 isolates after 18 hrs; type: functional; outline: as §1
# Staphylococcus aureus [31] = assay: Antibacterial activity against methicillin-susceptible Staphylococcus aureus 69/05 isolates after 18 hrs; type: functional; outline: as §1
# Bacillus subtilis = assay: Antibacterial activity against Bacillus subtilis ATCC 6633 at 400 ug/disk […] by disc-diffusion method; type: functional; settings: read-out: IZ
# [32] = system: Bordetella bronchiseptica; assay: Antibacterial activity against Bordetella bronchiseptica ATCC 4617 at 400 ug/disk […] by disc-diffusion method; type: functional; settings: read-out: IZ
compound,measurement,setting,value
CC1=C(C)C2(C)C3C(=O)N(OCC(O)C[N+](C)(C)CC(O)CON4C(=O)C5C(C4=O)C4(C)C(C)=C(C)C5(C)C4C)C(=O)C3C1(C)C2C.[Cl-] (stereo not drawn),MIC,Staphylococcus aureus [1],100 µg/mL
same,MIC,Staphylococcus aureus [2],25 µg/mL
same,MIC,Staphylococcus aureus [3],50 µg/mL
same,MIC,Staphylococcus aureus [4],50 µg/mL
same,MIC,Staphylococcus aureus [5],50 µg/mL
same,zone of inhibition at 100 µg/disc,Staphylococcus aureus [6],16 mm
same,MIC,Staphylococcus aureus [7],50 µg/mL
same,Activity,Pseudomonas aeruginosa [8],inactive
same,zone of inhibition at 100 µg/disc,[9],13 mm
same,Activity,Pseudomonas aeruginosa [10],inactive
same,MIC,Staphylococcus aureus [11],50 µg/mL
same,Activity,Candida albicans [12],inactive
same,MIC,Staphylococcus aureus [13],100 µg/mL
same,Activity,Pseudomonas aeruginosa [14],inactive
same,zone of inhibition at 100 µg/disc,Staphylococcus aureus [15],14 mm
same,zone of inhibition at 100 µg/disc,Staphylococcus aureus [16],17 mm
same,MIC,Staphylococcus aureus [17],100 µg/mL
same,MIC,Staphylococcus aureus [18],50 µg/mL
same,MIC,Staphylococcus aureus [19],100 µg/mL
same,MIC,Staphylococcus aureus [20],100 µg/mL
same,MIC,Staphylococcus aureus [21],25 µg/mL
same,zone of inhibition at 100 µg/disc,Staphylococcus aureus [22],17 mm
same,MIC,Staphylococcus aureus [23],25 µg/mL
same,MIC,Staphylococcus aureus [24],25 µg/mL
same,zone of inhibition at 400 µg/disc,Staphylococcus aureus [25],23 mm
same,zone of inhibition at 400 µg/disc,Candida albicans [26],14 mm
same,MIC,Staphylococcus aureus [27],50 µg/mL
same,MIC,Staphylococcus aureus [28],25 µg/mL
same,MIC,Staphylococcus aureus [29],200 µg/mL
same,MIC,Staphylococcus aureus [30],25 µg/mL
same,MIC,Staphylococcus aureus [31],25 µg/mL
same,zone of inhibition at 400 µg/disc,Bacillus subtilis,30 mm
same,zone of inhibition at 400 µg/disc,[32],21 mm
